The source made the active and inactive calls.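 How the source made its calls, unless noted: active means viability at or below 30% in both replicate assays; inconclusive means viability at or below 30% in just one of the two assays; inactive means the rest.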

These results are taken from PubChem BioAssay.

The nature of experiment [1]: HUVEC growth inhibition – cell-based, human, primary screen (AID 575).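 Further: 100% = median of untreated cell wells with 0.1% DMSO on each plate.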 As to conditions: HUVEC proliferation, CellTiter-Glo luminescence, 72 h; at 10 µM; stronger effect = lower value. The gist of the method: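 Assay system: Primary human umbilical vein endothelial cells | Quantity: 1250 cells per well | Medium: Supplemented EBM, 2% fetal bovine serum | Detection: CellTiter-Glo luminescence measuring cellular ATP | Read-out: % viability vs DMSO wells | Plate: Collagen-coated 384-well format | Times: 72 h exposure, 37 °C, 5% CO2, 30 min RT equilibration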
For orientation: Cellular ATP, detected with luciferase, serves as a proxy for viable cell number.

The nature of experiment [2]: growth inhibitors of H69AR lung tumor, primary screen, human, duplicate replicates (AID 580;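 active means viability at or under a set limit in both replicates, limit being median viability minus 3 SD, cut at about 48% in these data, passing the limit was not always enough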;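 further: 100% = mean luminescence of untreated wells and 0% = no signal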). As to conditions: H69AR lung tumor cells viability, ATP luminescence, 72 h; at 10 µM; stronger effect = lower value.
Experiment [3] can be described thus: reversal of MRP1-mediated doxorubicin resistance, pilot screen, H69AR cells, doxorubicin co-treatment (AID 601;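 active means viability loss from added drug above about 55%, and viability with drug at most 40%, in both replicates, limit read from the data, passing the limit was not always enough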). The settings on record: CellTiter-Glo, 72 h, at 10 µM; for differential viability (reversal): stronger effect = higher value.
Experiment [4] in a line: 384-well plate pilot, post-Golgi transport modulator project, inhibition of yeast transport mutant growth (AID 636; in the data active means inhibition above about 31%). The settings on record: absorbance 615 nm, about 18 h, stronger effect = higher value.
A short description of experiment [5]: growth suppression of yeast trafficking mutant, preliminary HTS, modulators of trafficking downstream of Golgi apparatus project, 1536-format plate, OD 615 nm (AID 637; in the data active means inhibition above about 30%). The settings on record: yeast transport mutant growth, absorbance 615 nm, 18 h; stronger effect = higher value.
The mark [6] stands for this setting: H69AR cells + 2 uM doxorubicin, measured here: viability with 2 uM doxorubicin, stronger effect = lower value.
The mark [7] stands for this setting: H69AR cells, compound alone cytotoxicity.

For `O=c1c2ccc(-c3nnc4n3-c3ccccc3SC4)cc2nc2n1CCCCC2`, the viability (as a rule, a read-out of living cells in per cent, often relative to untreated cells) in experiment [1] is 94.9% (inactive); in experiment [2], 94.4% (inactive); in experiment [3] (setting [6]), 85.5%; in experiment [3] (setting [7]), 94.4%. Also, the differential viability (reversal) in experiment [3] (H69AR cells + 2 uM doxorubicin) is 8.88% (inactive). Further, the inhibition – broadly, the relative decrease from the control value, in per cent – in experiment [4] is -5.33% (inactive); in experiment [5] it was 6.83% (inactive).
With `COc1ccc(-n2c(N)c(C(=O)NCc3ccco3)c3nc4ccccc4nc32)c(OC)c1`, the viability in experiment [1] was 61.8% (inactive); in experiment [2] it was 11% (active); in experiment [3] (setting [6]), 12.4%; in experiment [3] (setting [7]), 11%. For the same compound, in experiment [3] (H69AR cells + 2 uM doxorubicin), the differential viability (reversal) is -1.38% (inactive). Also, the results for the inhibition in experiment [4] and in experiment [5] were -0.8% (inactive) and -0.16% (inactive), respectively.
For `COc1ccc(C2C(C(C)=O)=C(C)N=c3s/c(=C\c4ccc5c(c4)OCO5)c(=O)n32)c(OC)c1` (stereo not given), the viability in experiment [1] is 77.2% (inactive); in experiment [2] it was 99.7% (inactive); in experiment [3] (setting [6]) it was 103%; in experiment [3] (setting [7]), 99.7%. Also, in experiment [3] (H69AR cells + 2 uM doxorubicin), the differential viability (reversal) is -2.84% (inactive). For the same compound, the inhibition in experiment [4] was -2.08% (inactive); in experiment [5] it was -4.76% (inactive).
For `C=CCNc1oc(-c2cccc3ccccc23)nc1C#N`, the viability in experiment [1] was 92.5% (inactive); in experiment [2], 84.8% (inactive); in experiment [3] (setting [6]), 84.1%; in experiment [3] (setting [7]) it was 84.8%. Further, the differential viability (reversal) in experiment [3] (H69AR cells + 2 uM doxorubicin) is 0.75% (inactive). The inhibition in experiment [4] was -5.47% (inactive); in experiment [5] it was -0.95% (inactive).
Consider `N#CCSCC(=O)Nc1ccc(F)cc1`, for which the viability in experiment [1] is 91.7% (inactive); in experiment [2] it was 93.1% (inactive); in experiment [3] (setting [6]), 83.6%; in experiment [3] (setting [7]) it was 93.1%. The differential viability (reversal) in experiment [3] (H69AR cells + 2 uM doxorubicin) was 9.54% (inactive). Also, the inhibition in experiment [4] was -3.68% (inactive); in experiment [5], 0% (inactive).
`CCOCCCNC(=O)c1ccc2c(c1)ncn2C1CCCC1`: the viability was 91% (inactive) in experiment [1], 95.8% (inactive) in experiment [2], 88.5% in experiment [3] (setting [6]) and 95.8% in experiment [3] (setting [7]). Further, in experiment [3] (H69AR cells + 2 uM doxorubicin), the differential viability (reversal) is 7.26% (inactive). Also, the results for the inhibition in experiment [4] and in experiment [5] were 2.24% (inactive) and -3.81% (inactive), respectively.
In the case of `O=C(NC1CC2CCC1C2)c1ccc(CN2CCOCC2)cc1` (stereo not given), the viability was 99.9% (inactive) in experiment [1], 96.9% (inactive) in experiment [2], 93.9% in experiment [3] (setting [6]) and 96.9% in experiment [3] (setting [7]). Further, the differential viability (reversal) in experiment [3] (H69AR cells + 2 uM doxorubicin) is 2.98% (inactive). Besides, the inhibition in experiment [4] was -2.89% (inactive); in experiment [5], -2.7% (inactive).
In the case of `Cc1ccc(OCc2nnc(SCC(=O)Nc3ccc4c(c3)OCO4)n2C)cc1`, the viability in experiment [1] was 91.2% (inactive); in experiment [2] it was 76.9% (inactive); in experiment [3] (setting [6]) it was 99.3%; in experiment [3] (setting [7]) it was 76.9%. The differential viability (reversal) in experiment [3] (H69AR cells + 2 uM doxorubicin) is -22.4% (inactive). For the same compound, the results for the inhibition in experiment [4] and in experiment [5] were -7.07% (inactive) and 6.98% (inactive), respectively.
As for `COc1ccc(-c2coc3c(CN4CCCCC4)c(O)c(CN4CCCCC4)c(O)c3c2=O)cc1`, the viability in experiment [1] is 76.7% (inactive); in experiment [2], 1.48% (active); in experiment [3] (setting [6]), 1.5%; in experiment [3] (setting [7]), 1.48%. Also, the differential viability (reversal) in experiment [3] (H69AR cells + 2 uM doxorubicin) was -0.025% (inactive). In addition, the values for the inhibition in experiment [4] and in experiment [5] were 0% (inactive) and 6.19% (inactive), respectively.
Consider `O=C(O)C1CC(=O)N(c2ccc(OCc3c(F)cccc3Cl)cc2)C1` (stereo not given), for which the viability in experiment [1] is 105% (inactive); in experiment [2] it was 105% (inactive); in experiment [3] (setting [6]) it was 101%; in experiment [3] (setting [7]) it was 105%. Besides, the differential viability (reversal) in experiment [3] (H69AR cells + 2 uM doxorubicin) is 4.8% (inactive). Besides, the results for the inhibition in experiment [4] and in experiment [5] were -0.52% (inactive) and -1.9% (inactive), respectively.
For `CCN(CC)CCCN1C(=O)C(=O)/C(=C(/O)c2ccc(C)cc2)C1c1ccccn1` (stereo not given), the viability in experiment [1] is 98.7% (inactive); in experiment [2], 91.8% (inactive); in experiment [3] (setting [6]), 93.6%; in experiment [3] (setting [7]), 91.8%. In addition, the differential viability (reversal) in experiment [3] (H69AR cells + 2 uM doxorubicin) is -1.81% (inactive). Further, the inhibition in experiment [4] is 6.4% (inactive); in experiment [5], -4.44% (inactive).
For the compound `CCCN(CCC)CCNS(=O)(=O)c1ccc2c(c1)oc(=O)n2C`, the viability was 97.1% (inactive) in experiment [1], 105% (inactive) in experiment [2], 92.5% in experiment [3] (setting [6]) and 105% in experiment [3] (setting [7]). Moreover, the differential viability (reversal) in experiment [3] (H69AR cells + 2 uM doxorubicin) was 12.9% (inactive). For the same compound, the inhibition in experiment [4] is -2.27% (inactive); in experiment [5], -2.06% (inactive).
As for `CN(C(=O)c1c(Cl)nc2sccn12)C1CCCCC1`, the viability is 106% (inactive) in experiment [1], 93.9% (inactive) in experiment [2], 77.5% in experiment [3] (setting [6]) and 93.9% in experiment [3] (setting [7]). Moreover, the differential viability (reversal) in experiment [3] (H69AR cells + 2 uM doxorubicin) was 16.4% (inactive). For the same compound, the values for the inhibition in experiment [4] and in experiment [5] were -5.53% (inactive) and -5.4% (inactive), respectively.
Turning to `O=C(CSc1nnc(-c2ccccc2)o1)N1CCc2ccccc2C1`, the viability in experiment [1] was 85.3% (inactive); in experiment [2], 93.1% (inactive); in experiment [3] (setting [6]), 93.1%; in experiment [3] (setting [7]), 93.1%. Besides, in experiment [3] (H69AR cells + 2 uM doxorubicin), the differential viability (reversal) was 0.04% (inactive). Further, the values for the inhibition in experiment [4] and in experiment [5] were -4.53% (inactive) and -5.24% (inactive), respectively.
For the compound `c1ccc(-c2nc3nonc3c3nc4ccccc4n23)cc1`, the viability was 93.8% (inactive) in experiment [1], 88.8% (inactive) in experiment [2], 90.8% in experiment [3] (setting [6]) and 88.8% in experiment [3] (setting [7]). Further, the differential viability (reversal) in experiment [3] (H69AR cells + 2 uM doxorubicin) was -1.96% (inactive). The results for the inhibition in experiment [4] and in experiment [5] were -6.27% (inactive) and 1.9% (inactive), respectively.
As to `CC(NS(=O)(=O)c1ccc(OCC(=O)N2CCOCC2)c(Cl)c1)c1ccccc1` (stereo not given), the viability is 94.9% (inactive) in experiment [1], 94.7% (inactive) in experiment [2], 94.4% in experiment [3] (setting [6]) and 94.7% in experiment [3] (setting [7]). The differential viability (reversal) in experiment [3] (H69AR cells + 2 uM doxorubicin) was 0.355% (inactive). Also, the figures for the inhibition in experiment [4] and in experiment [5] were -6.53% (inactive) and 4.76% (inactive), respectively.
Consider `Cc1cc(C)cc(Nc2ncc3c(n2)CC(c2ccco2)CC3=O)c1` (stereo not given), for which the viability is 86.1% (inactive) in experiment [1], 88.3% (inactive) in experiment [2], 87.3% in experiment [3] (setting [6]) and 88.3% in experiment [3] (setting [7]). Besides, the differential viability (reversal) in experiment [3] (H69AR cells + 2 uM doxorubicin) is 1% (inactive). Also, the values for the inhibition in experiment [4] and in experiment [5] were -6.67% (inactive) and 3.17% (inactive), respectively.
For `COc1ccccc1NS(=O)(=O)c1ccc(NC(=O)c2nc3ncccn3n2)cc1`, the viability was 94.7% (inactive) in experiment [1], 96.3% (inactive) in experiment [2], 85.1% in experiment [3] (setting [6]) and 96.3% in experiment [3] (setting [7]). In addition, the differential viability (reversal) in experiment [3] (H69AR cells + 2 uM doxorubicin) was 11.2% (inactive). In addition, the inhibition in experiment [4] is -1.17% (inactive); in experiment [5], 7.3% (inactive).
`CCn1c(Cc2ccccc2)nnc1SCC(=O)Nc1ccc(N2CCOCC2)c(Cl)c1`: the viability in experiment [1] is 101% (inactive); in experiment [2], 93.8% (inactive); in experiment [3] (setting [6]) it was 102%; in experiment [3] (setting [7]), 93.8%. Moreover, the differential viability (reversal) in experiment [3] (H69AR cells + 2 uM doxorubicin) was -8.62% (inactive). Also, the inhibition was -4.67% (inactive) in experiment [4] and 3.02% (inactive) in experiment [5].
For `COc1ccc(C)cc1-n1nnnc1SCC(=O)NC(=O)NCc1ccco1`, the viability in experiment [1] is 90.9% (inactive); in experiment [2] it was 87.3% (inactive); in experiment [3] (setting [6]) it was 78.1%; in experiment [3] (setting [7]), 87.3%. The differential viability (reversal) in experiment [3] (H69AR cells + 2 uM doxorubicin) was 9.23% (inactive). The inhibition in experiment [4] is -1.69% (inactive); in experiment [5], 3.17% (inactive).
